According to ChEMBL document CHEMBL1152748, “Inhibition of iNOS and COX-2 in human whole blood ex vivo and monocyte-macrophage J774 cells by a new group of aminothiopyrimidone derivatives” (Bioorg Med Chem, 2009):

Key:
[1] = biological target: T1, Prostaglandin G/H synthase 2 (Homo sapiens, UniProt P35354); assay: Inhibition of COX2 in LPS-stimulated human whole blood assessed as inhibition of PGE2 production by […]; type: tissue-based
T1 sequence (P35354 whole entry): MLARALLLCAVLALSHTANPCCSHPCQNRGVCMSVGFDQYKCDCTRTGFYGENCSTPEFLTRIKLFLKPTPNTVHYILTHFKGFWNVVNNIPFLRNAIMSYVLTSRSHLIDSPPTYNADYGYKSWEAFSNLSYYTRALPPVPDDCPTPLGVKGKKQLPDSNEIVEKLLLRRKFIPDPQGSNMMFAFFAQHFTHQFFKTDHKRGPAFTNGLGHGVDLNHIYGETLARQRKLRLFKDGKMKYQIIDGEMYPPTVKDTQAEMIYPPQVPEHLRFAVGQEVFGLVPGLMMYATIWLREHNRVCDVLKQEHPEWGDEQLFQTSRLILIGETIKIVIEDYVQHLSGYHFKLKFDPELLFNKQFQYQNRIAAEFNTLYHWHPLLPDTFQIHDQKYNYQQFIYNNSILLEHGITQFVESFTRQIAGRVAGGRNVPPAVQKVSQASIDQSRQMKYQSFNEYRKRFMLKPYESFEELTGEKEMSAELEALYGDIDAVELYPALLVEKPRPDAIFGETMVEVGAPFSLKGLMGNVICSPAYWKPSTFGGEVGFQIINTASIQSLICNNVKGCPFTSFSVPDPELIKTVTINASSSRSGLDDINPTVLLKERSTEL
In short: (§1)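 Heparinized (10 IU) whole blood from young healthy volunteers, drawn 48 h after 300 mg oral aspirin to suppress platelet COX-1. 1 ml aliquots; compound added in DMSO (final 10 µM) before LPS 10 µg/ml, 24 h at 37 °C. Plasma stored at -70 °C, PGE2 by competitive peroxidase EIA at 450 nm (range 50–6400 pg/ml). Mean ± SEM, three experiments in triplicate.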

[2] = biological target: T2, Nitric oxide synthase, inducible (Mus musculus) (UniProt P29477); assay: Inhibition of iNOS in LPS-stimulated mouse J774 cells assessed as inhibition of nitric oxide generation at 10 uM; type: cell-based
T2 sequence (whole entry): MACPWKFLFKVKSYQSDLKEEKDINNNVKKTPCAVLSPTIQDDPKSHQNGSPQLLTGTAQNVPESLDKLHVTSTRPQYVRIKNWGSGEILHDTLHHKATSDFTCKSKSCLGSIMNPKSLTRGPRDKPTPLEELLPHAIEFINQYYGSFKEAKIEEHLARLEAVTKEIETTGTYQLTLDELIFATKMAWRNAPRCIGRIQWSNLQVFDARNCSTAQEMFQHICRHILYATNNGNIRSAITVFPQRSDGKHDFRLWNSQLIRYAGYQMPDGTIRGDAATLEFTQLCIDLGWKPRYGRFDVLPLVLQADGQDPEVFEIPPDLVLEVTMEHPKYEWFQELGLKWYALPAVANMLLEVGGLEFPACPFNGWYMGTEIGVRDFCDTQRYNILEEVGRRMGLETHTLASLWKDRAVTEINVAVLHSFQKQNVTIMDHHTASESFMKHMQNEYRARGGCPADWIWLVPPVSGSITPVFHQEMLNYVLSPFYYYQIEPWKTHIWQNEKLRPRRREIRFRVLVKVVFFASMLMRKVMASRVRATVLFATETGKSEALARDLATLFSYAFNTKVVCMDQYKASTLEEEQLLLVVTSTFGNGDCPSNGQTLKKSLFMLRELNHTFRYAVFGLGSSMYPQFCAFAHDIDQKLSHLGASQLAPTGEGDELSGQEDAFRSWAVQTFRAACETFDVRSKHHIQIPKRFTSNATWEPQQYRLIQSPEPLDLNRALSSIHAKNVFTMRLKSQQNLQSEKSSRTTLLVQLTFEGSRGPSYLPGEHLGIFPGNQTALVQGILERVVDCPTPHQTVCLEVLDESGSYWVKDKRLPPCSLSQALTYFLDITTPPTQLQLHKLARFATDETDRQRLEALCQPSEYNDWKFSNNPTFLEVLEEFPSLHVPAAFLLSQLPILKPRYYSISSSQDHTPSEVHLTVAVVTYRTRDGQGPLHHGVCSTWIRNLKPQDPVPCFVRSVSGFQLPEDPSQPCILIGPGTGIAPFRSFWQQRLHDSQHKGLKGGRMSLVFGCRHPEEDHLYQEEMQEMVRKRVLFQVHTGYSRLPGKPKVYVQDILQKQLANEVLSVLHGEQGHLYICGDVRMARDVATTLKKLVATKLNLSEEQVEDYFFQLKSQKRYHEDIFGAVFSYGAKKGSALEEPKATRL
In short: (§2)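 J774 cells plated at 2.5×10^5 cells/ml, adhered 24 h, then given LPS 5 µg/ml for 72 h with compound at 10 µM (DMSO vehicle). Supernatant nitrite measured by Griess reaction, 10 min at room temperature, absorbance at 550 nm against sodium nitrite standard (detection limit 1 µM). NGMMA 500 µM served as control. Mean ± SEM, three experiments in triplicate.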

[3] = biological target: T3, Prostaglandin G/H synthase 2 (Homo sapiens) (UniProt P35354); conditions: Blood, at 10 µM
T3 sequence (whole entry): T1 sequence (P35354 whole entry)

[4] = biological target: T4, Prostaglandin G/H synthase 2 (Mus musculus) (UniProt Q05769); assay: Activation of COX2 in LPS-stimulated mouse J774 cells assessed as stimulation of PGE2 production by […]; type: cell-based; set-up: concentration or dose not given beside the values
T4 sequence (whole entry): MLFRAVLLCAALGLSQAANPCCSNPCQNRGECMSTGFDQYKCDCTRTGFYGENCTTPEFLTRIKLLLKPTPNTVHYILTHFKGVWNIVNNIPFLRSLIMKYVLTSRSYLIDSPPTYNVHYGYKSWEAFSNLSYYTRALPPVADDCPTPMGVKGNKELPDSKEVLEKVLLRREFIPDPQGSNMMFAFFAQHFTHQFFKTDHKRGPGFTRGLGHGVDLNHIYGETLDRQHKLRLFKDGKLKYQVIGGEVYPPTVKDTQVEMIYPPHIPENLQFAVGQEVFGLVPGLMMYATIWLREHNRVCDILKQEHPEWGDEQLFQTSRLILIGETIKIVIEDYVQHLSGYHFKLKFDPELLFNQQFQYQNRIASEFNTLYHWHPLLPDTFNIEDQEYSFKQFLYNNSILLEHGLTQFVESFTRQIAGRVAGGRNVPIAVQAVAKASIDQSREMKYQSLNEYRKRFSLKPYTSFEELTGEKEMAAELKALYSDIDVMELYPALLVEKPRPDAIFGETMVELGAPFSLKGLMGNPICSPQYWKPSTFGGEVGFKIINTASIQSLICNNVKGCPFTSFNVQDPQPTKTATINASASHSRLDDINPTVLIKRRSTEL
In short: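 Mouse J774 monocyte-macrophages in DMEM/10% FCS, plated at 2.5×10^5 cells/ml and adhered 24 h. Stimulated with LPS 5 µg/ml for 72 h with compound (10 µM, DMSO vehicle). Supernatant PGE2 by competitive peroxidase EIA at 450 nm (50–6400 pg/ml) against vehicle control. Mean ± SEM, three experiments in triplicate.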

[5] = biological target: T3, Prostaglandin G/H synthase 2 (Homo sapiens); assay: Activation of COX2 in LPS-stimulated human whole blood assessed as stimulation of PGE2 production at 10 uM […]; type: tissue-based; in short: as §1
[6] = biological target: T2, Nitric oxide synthase, inducible (Mus musculus); assay: Activation of iNOS in LPS-stimulated mouse J774 cells assessed as stimulation of nitric oxide generation at 10 uM; type: cell-based; in short: as §2

SMILES	IC50 [1]	inhibition [2]	inhibition [3]	Activity [4]	Activity [5]	Activity [6]
Nn1c(SC(C(=O)O)c2ccccc2)nc2ccsc2c1=O (stereo unspecified)	–	55%	–	–	–	–
CC(Sc1nc2c([nH]c3ccccc32)c(=O)n1N)C(=O)O (stereo unspecified)	–	–	–	180%	28%	35%
Nn1c(SC2CCCCC2)nc2sc(-c3ccccc3)cc2c1=O	–	70%	90%	–	–	–
Nn1c(SC(C(=O)O)c2ccccc2)nc2ccccc2c1=O (stereo unspecified)	–	–	–	30%	21%	5%
CC(Sc1nc2ccccc2c(=O)n1N)C(=O)O (stereo unspecified)	5.8 µM	50%	88%	–	–	–

Continued, values first:

IC50 [1]	inhibition [2]	inhibition [3]	Activity [4]	Activity [5]	Activity [6]	SMILES
7 µM	38%	70%	–	–	–	Nn1c(SC(C(=O)O)c2ccccc2)nc2ccc(Br)cc2c1=O (stereo unspecified)
–	96%	–	–	–	–	Cc1ccc(-c2cc(C(F)(F)F)nn2-c2ccc(S(N)(=O)=O)cc2)cc1
3.4 µM	100%	100%	–	–	–	CS(=O)(=O)Nn1c(Sc2ccc([N+](=O)[O-])cc2[N+](=O)[O-])nc2sc(-c3ccccc3)cc2c1=O
–	–	–	250%	90%	52%	CC(Sc1nc2sc(-c3ccccc3)cc2c(=O)n1N)C(=O)O (stereo unspecified)
–	–	–	52%	6%	10%	CC(Sc1nc2c(sc3ccccc32)c(=O)n1N)C(=O)O (stereo unspecified)
–	60%	75%	–	–	–	Nn1c(Sc2ccc([N+](=O)[O-])cc2[N+](=O)[O-])nc2sc(-c3ccccc3)cc2c1=O
–	–	–	346%	205%	11%	Cc1sc2nc(SC(C(=O)O)c3ccccc3)n(N)c(=O)c2c1C (stereo unspecified)
–	90%	–	–	–	–	COc1ccc2c(c1)c(CC(=O)O)c(C)n2C(=O)c1ccc(Cl)cc1
